Results: ChEMBL document CHEMBL4387775, “Minimum structural requirements for inhibitors of the zinc finger protein TRAF6” (Bioorg Med Chem Lett, 2019)
The source made the active and inactive calls. The calls are words filed in the database; no cut-off is given here.

Experiments:
[1] = target: T1, TNF receptor-associated factor 6 (Homo sapiens) (UniProt Q9Y4K3); experiment: Inhibition of TRAF6 (unknown origin)-mediated NFkappaB activation expressed in human HeLaS3 cells harboring 3kappaB-tk-luc at 10 uM preincubated for 1 hr followed by Il1alpha-stimulation and measured after 3 hrs in presence of DTT by dual-luciferase reporter gene assay relative to control; assay type: cell-based
T1 sequence (whole entry): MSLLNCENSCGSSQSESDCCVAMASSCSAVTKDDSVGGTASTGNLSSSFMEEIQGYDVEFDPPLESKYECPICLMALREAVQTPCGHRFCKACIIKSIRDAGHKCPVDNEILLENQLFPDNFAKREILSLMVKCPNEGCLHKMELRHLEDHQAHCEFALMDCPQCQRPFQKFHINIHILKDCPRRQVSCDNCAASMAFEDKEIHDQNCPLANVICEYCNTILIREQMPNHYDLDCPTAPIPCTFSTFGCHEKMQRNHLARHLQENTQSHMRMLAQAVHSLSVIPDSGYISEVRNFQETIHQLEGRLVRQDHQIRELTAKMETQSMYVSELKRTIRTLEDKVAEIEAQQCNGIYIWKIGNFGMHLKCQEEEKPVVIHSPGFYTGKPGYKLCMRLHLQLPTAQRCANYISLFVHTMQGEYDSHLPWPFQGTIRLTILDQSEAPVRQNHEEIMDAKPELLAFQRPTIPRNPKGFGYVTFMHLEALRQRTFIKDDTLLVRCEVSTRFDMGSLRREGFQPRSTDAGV
Method in brief: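 Cells co-transfected with 3κB-tk-luc and pRL-Luc (β-actin-driven renilla), cultured 1 day, then given compound (10 μM) plus DTT (30 μM) for 1 h before IL-1α (10 ng/mL) stimulation for 3 h. Dual-luciferase read-out: κB-firefly signal normalized to renilla, reported as relative NF-κB activity.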

[2] = Prodrug conversion in human HeLaS3 assessed as NpSH formation at 10 uM; assay type: ADME, cell-based; conditions: hela s3, 10 µM
[3] = tested on: HeLa S3; experiment: Cytotoxicity against human HeLaS3 cells assessed as reduction in cell viability at 10 uM measured after 8 hrs in presence of DTT by MTT assay relative to control; assay type: functional
Method in brief: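 Cells treated with compound at 10 μM together with DTT (30 μM), incubated 8 h, then viability read by MTT assay; shown as activity relative to control.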

[4] = target: T1, TNF receptor-associated factor 6 (Homo sapiens); experiment: Inhibition of TRAF6 (unknown origin)-mediated NFkappaB activation expressed in human HeLaS3 cells harboring 3kappaB-tk-luc at 10 uM preincubated for 1 hr followed by Il1alpha-stimulation and measured after 3 hrs by dual-luciferase reporter gene assay relative to control; assay type: cell-based
Method in brief: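 Cells co-transfected with 3κB-tk-luc (triple κB site driving firefly luciferase) and pRL-Luc (β-actin promoter driving renilla luciferase), cultured 1 day, given compound (10 μM) without DTT for 1 h, then stimulated with IL-1α (10 ng/mL) for 3 h. Lysates read by dual-luciferase assay; firefly signal normalized to renilla, expressed as relative NF-κB activity.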

Compound	inhibition [1]	Drug metabolism [2]	inhibition [4] [%]	Activity [3]
CC(C)=CCC/C(C)=C/CC/C(C)=C/COC(=O)Nc1cc(CNCCS)nc(CNCCS)c1	inactive	–	–	–
CCCCCCCCCCCCOC(=O)Nc1cc(CNCCS)nc(CNCCS)c1	inactive	–	–	–
CN(C)c1cc(CNCCSSc2ccccc2[N+](=O)[O-])nc(CNCCSSc2ccccc2[N+](=O)[O-])c1	89%	Metabolite_Detected	80	inactive
O=[N+]([O-])c1ccccc1SSc1ccccc1[N+](=O)[O-]	–	Metabolite_Detected	–	–
Sc1ccccc1NCc1ccccn1	inactive	–	–	–
O=[N+]([O-])c1ccccc1SSCCNCc1cccc(CNCCSSc2ccccc2[N+](=O)[O-])n1	84%	Metabolite_Detected	76	–
O=C(CCCC[C@@H]1SC[C@@H]2NC(=O)N[C@@H]21)NCCCCCCOC(=O)Nc1cc(CNCCS)nc(CNCCS)c1	78%	–	–	–

Now from value to compound, other results behind:

inhibition [1]	Drug metabolism [2]	inhibition [4] [%]	Compound	Activity [3]
inactive	Metabolite_Detected	–	O=[N+]([O-])c1ccccc1SSCCNCc1cccc(CNCCSSc2ccccc2[N+](=O)[O-])c1	–
inactive	–	–	CN(C)c1ccnc(CNCCS)c1	–
inactive	–	–	O=[N+]([O-])c1ccccc1S	24%
inactive	–	–	SCCNCc1ccccn1	–
